# PGC1a acetyl inh: PGC1a acetylation modulation, inhibitor mode | inhibition, % at 15.6 µM | U2OS PGC1a acetylation, AlphaScreen anti-acetyl-lysine; with virally co-expressed GCN5 acetyltransferase | hit rate 0.17% among 350,000;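 active = every replicate shows inhibition of at least 40%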;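 also: 0% = neutral control wells and 100% = positive control wells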
# SIRT5 inh: sirtuin-5 (human) deacylase inhibition; Purified SirT5, succinyl-peptide AMC, trypsin-coupled fluorescence; inhibition, % at 15 µM; hit rate 1.1% among 330,000; in the data active = inhibition above about 15%
# Target sequence (Q9NXA8 whole entry, looked up): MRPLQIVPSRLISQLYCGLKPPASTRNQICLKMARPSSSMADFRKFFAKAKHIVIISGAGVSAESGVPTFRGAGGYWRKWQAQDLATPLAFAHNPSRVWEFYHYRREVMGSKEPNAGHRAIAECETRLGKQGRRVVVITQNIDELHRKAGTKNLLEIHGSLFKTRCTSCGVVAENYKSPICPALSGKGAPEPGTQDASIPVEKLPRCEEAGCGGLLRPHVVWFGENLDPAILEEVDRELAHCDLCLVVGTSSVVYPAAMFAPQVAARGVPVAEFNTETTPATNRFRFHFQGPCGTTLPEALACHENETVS
# DENV2 CPE rescue: inhibitors of DENV2 cytopathic effect | DENV2-infected cells, cytopathic effect rescue, plate reader | CPE inhibition, % at 9.99 µM | hit rate 1.7% among 350,000 | AID 651640; in the data active = CPE inhibition above about 20%, passing the limit was not always enough; tested in BHK-21 cells;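 also: 0% = median of neutral control wells and 100% = median of positive control wells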
# Statin myotox sup: protects C2C12 myotubes from simvastatin toxicity | AID 602340 | rescue of ATP level, % at 7.49 µM | ATP luminescence, 48 h; scaled: DMSO 0, geranylgeraniol control 100 | hit rate 0.78% among 330,000;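 active = mean ATP rescue above about 67%, or every replicate alone reaching that limit, limit read from the data, passing the limit was not always enough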;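 also: myotubes were challenged with 10 µM simvastatin during compound exposure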
# S100A4 MyoIIA: S100A4-myosin IIA interaction inhibition; P26447; S100A4/TAMRA-MyoIIA peptide fluorescence polarization; inhibition, % at 10.7 µM; hit rate 0.14% among 360,000; AID 652163;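 active = mean inhibition of at least 70% across replicates, with every replicate also reaching that level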
# Target sequence (P26447 whole entry, looked up): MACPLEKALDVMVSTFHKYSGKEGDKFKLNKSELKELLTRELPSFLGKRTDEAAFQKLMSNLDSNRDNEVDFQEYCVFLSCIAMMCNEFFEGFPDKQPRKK
#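 Material: S100A4 monomer protein / Buffer or medium: 50 mM HEPES pH 7.2, 10 mM CaCl2, 100 mM KCl / Times: 5 min incubation before reading / Benchmarks: neutral control DMSO, positive control TFP / Reagent: labelled myosin peptide probe, 5 nM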
# Starred values were filed as active, the others as inactive; u = inconclusive; x = not tested or not shown; ! = not confirmed by another sample. A selection: hits, their analogues and other compounds. The true share with any hit is near 2.9%.
SMILES,PGC1a acetyl inh,SIRT5 inh,DENV2 CPE rescue,Statin myotox sup,S100A4 MyoIIA
COc1ccccc1/C=C/c1nc(S(=O)(=O)c2ccccc2)c(N2CCC(C(N)=O)CC2)o1,x,17*,-2,12,-9
O=C(c1ccc(Cl)cc1Cl)N1CCOCC1,35,-2,-10,1,-3
Cc1cc(C(=O)Nc2cccc3c2O[C@@H](CN(C)Cc2ccc(Oc4ccccc4)cc2)[C@H](C)CN([C@H](C)CO)C3=O)n(C)n1,0,22*,2,-19,1
Cc1noc(C)c1NC(=O)N(C)C[C@@H]1OCCCC[C@H](C)Oc2ccc(NC(=O)Nc3ccc(C(F)(F)F)cc3)cc2C(=O)N([C@@H](C)CO)C[C@@H]1C,13,5,30*,7,-31
C[C@@H]1CN([C@H](C)CO)C(=O)c2cc(-c3ccncc3)cnc2O[C@@H]1CN(C)C(=O)CN1CCOCC1,3,4,2,9,0
Cc1noc(C)c1NC(=O)Nc1ccc2c(c1)C(=O)N([C@H](C)CO)C[C@H](C)[C@H](CN(C)C(=O)NC1CCCCC1)OCCCC[C@@H](C)O2,-34,-2,31*!,13,0
O=C(C1CCC1)N1CC2(C1)[C@H](c1ccccc1)[C@H](CO)N2C(=O)c1ccccn1,-3,0,-13,x,6
COc1ccc(-c2cc(C(=O)NCCCN3CCCC3=O)c3ccccc3n2)cc1,1,-9,58*,-5,-4
Cc1ccc(S(=O)(=O)Nc2ccc3c(c2)CC(=O)N([C@@H](C)CO)C[C@@H](C)[C@H](CN(C)S(=O)(=O)c2ccc(C)cc2)O3)cc1,-9,-2,-1,95*,1
CCOC(=O)C(CC)(CC)C(=O)/C=C/c1ccc(Br)cc1,57*,x,x,-8,x
O=C(CCc1ccccc1)Nc1ccc(N2CCOCC2)c(Cl)c1,2,x,x,113*,x
Cc1ccc(N=C2NC(=O)/C(=C/c3cn(C)c4ccccc34)S2)cc1C,x,26*,-14,-15,-3
O=C(NCc1cccc(Cl)c1)c1cnn2c1NC(c1ccco1)CC2C(F)(F)F (centres undefined),-6,x,x,24,x
COc1ccc(-c2[nH]ncc2CN(C)CCN2CCOCC2)cc1F,-7,-2,3,x,2
C/C=C/c1ccc2c(c1)O[C@H](CN(C)C(=O)Nc1ccc(C(F)(F)F)cc1)[C@H](C)CN([C@@H](C)CO)S2(=O)=O,5,9,-3,-9,-4
CCCCOc1nc2ccccc2nc1C(C#N)C(=O)NC1CCCCC1 (centres undefined),-2,x,x,108*,x
CCCNC(=O)C[C@H]1CC[C@H]2[C@@H](COc3ccc(NC(=O)c4cc(F)cc(F)c4)cc3C(=O)N2C)O1,2,x,-4,-3,x
C[C@H]1CCCCO[C@@H](CN(C)S(=O)(=O)c2ccc(Cl)cc2)[C@@H](C)CN([C@@H](C)CO)C(=O)c2cc(NS(=O)(=O)c3ccc(F)cc3)ccc2O1,3,-2,5,-16,-6
CN1c2ccc(-c3cccc(C#N)c3)cc2[C@H]2[C@H](CCN2S(=O)(=O)c2ccccc2F)[C@H]1CO,13,-19,-16,-1,123*
COc1ccc(NC(=O)NCCN2CCN(c3cc(OC)ccc3OC)CC2)cc1,10,28*,-1,-7,1
COc1ccccc1-c1ccc2c(c1)O[C@H](CN(C)S(=O)(=O)c1ccc(F)cc1)[C@H](C)CN([C@@H](C)CO)S2(=O)=O,-2,18*,1,-5,-4
CC(=O)C1=C(C)N(Cc2ccc(Cl)cc2)C(=S)NC1c1cccc(Br)c1 (centres undefined),x,1,-9,x,6
C[C@@H]1CN([C@@H](C)CO)C(=O)c2cc(NS(=O)(=O)c3ccc(F)cc3)ccc2O[C@@H](C)CCCCO[C@@H]1CN(C)Cc1ccc(C(F)(F)F)cc1,0,-3,3,x,6
CCN(CC(=O)Nc1c(F)cccc1F)C(=O)c1ccc(COc2ccccc2)cc1,-2,0,89*,-2,-7
COc1cc2oc3ccccc3c2cc1N(CC(=O)N1CCCCC1)S(=O)(=O)c1ccc(C)cc1,-18,x,x,106*,x
SMILES,PGC1a acetyl inh,SIRT5 inh,DENV2 CPE rescue,Statin myotox sup,S100A4 MyoIIA
CN1c2ccc(Br)cc2[C@H]2[C@H](CCN2C(=O)C2CCCCC2)[C@@H]1CO,7,1,-2,-11,2
C[C@H]1CN([C@@H](C)CO)C(=O)c2cc(-c3cccc(F)c3)cnc2O[C@@H]1CN(C)C(=O)C1CCCCC1,-3,2,-12,0,46
CO[C@H]1CN(C)C(=O)c2cc(NC(C)=O)ccc2OC[C@@H](C)N(Cc2cncnc2)C[C@@H]1C,-2,1,-1,-8,u
N#C[C@@H]1[C@@H](c2ccccc2C2=CCCCC2)[C@H](CO)N1C(=O)NC1CCCC1,-1,7,73*,x,4
COc1ccc(C(=O)N2CCc3cc(OC)c(OC)cc3C2)cc1OC,11,x,x,122*,x
COCC(=O)Nc1ccc2c(c1)OC[C@H](C)N(C(=O)CC1CC1)C[C@@H](C)[C@@H](OC)CN(C)C2=O,13,4,-3,1,-19
COc1ccc(C2C(C(=O)Nc3ccc(F)cc3)=C(C)Nc3nc(CCCO)nn32)cc1 (centres undefined),5,x,29*,0,-1
C=CCCC1CN(CC=C)S(=O)(=O)c2c(F)cccc2O1 (centres undefined),x,-3,1,x,1
CC(=O)N[C@@H]1CC[C@H](CCNC(=O)C2CCCC2)O[C@H]1CO,6,3,90*,-4,1
O=C(Nc1ccccc1F)N1CC(=O)N2[C@H](C1)[C@H](c1ccc(C#Cc3ccccc3)cc1)[C@@H]2CO,-5,1,3,x,-4
C[C@@H]1CN([C@@H](C)CO)C(=O)c2cccc(NC(=O)c3ccc(-c4nccs4)cc3)c2O[C@@H]1CN(C)Cc1ccccc1,-5,15*,9,6,4
C[C@@H]1CN([C@H](C)CO)S(=O)(=O)c2ccc(C#Cc3ccncc3)cc2O[C@H]1CN(C)C(=O)C1CCCCC1,-21,2,-8,-54,-7
CCC(=O)Nc1ccc2c(c1)C(=O)N(C)[C@H]1CC[C@@H](CC(=O)N[C@H](C)c3ccccc3)O[C@@H]1CO2,-2,0,-2,15,u
CC(C)NC(=O)Nc1ccc2c(c1)C(=O)N([C@H](C)CO)C[C@H](C)[C@H](CN(C)C(=O)NC1CCCCC1)OCCCC[C@H](C)O2,10,1,3,x,13
COc1ccc(NC(=O)CN2CCc3ccccc3C2)cc1S(=O)(=O)N1CCOCC1,x,x,51*,x,-3
COc1ccc(CNc2ncnc3cc(OC)c(OC)cc23)cc1,7,x,x,111*,x
O=c1cc(N2CCN(c3ccccc3)CC2)[nH]c(=O)n1C1CCCCC1,6,x,x,-120,x
COc1ccc(S(=O)(=O)N(C)C[C@@H]2Oc3cc(C4=CCCC4)ccc3S(=O)(=O)N([C@@H](C)CO)C[C@H]2C)cc1,-9,10,3,-77,-2
COCC(=O)Nc1ccc2c(c1)[C@H]1C[C@H](CC(=O)NCC3CC3)O[C@@H](CO)[C@H]1O2,-2,3,3,5,1
c1ccc(CCn2nnc3ccccc32)cc1,x,20*,-1,9,-7

# Compound activity from PubChem BioAssay.
